The values that follow come from ChEMBL document CHEMBL1142126, “Triterpenoid pyrazines and benzopyrazines with cytotoxic activity” (J Nat Prod, 2007).

SMILES strings stand for the structures.

Assay [1] has as its system CCRF-CEM. The assay can be described thus: Cytotoxicity against human CEM cells after 72 hrs by MTT assay. The assay is classed as cell-based. In outline: (§1)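 Cells seeded at 2500-30 000 per well depending on growth characteristics, preincubated 24 h at 37 °C, 5% CO2. Compounds dissolved in 10% DMSO, added as four-fold dilutions, quadruplicate. 72 h exposure at 37 °C, 5% CO2, 100% humidity. MTT added for 1-4 h, formazan dissolved in 10% aqueous SDS (pH 5.5) overnight at 37 °C, OD 540 nm. Survival relative to control wells; TCS50 taken from dose-response curves.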

The next assay concerns A549. Briefly: Cytotoxicity against human A549 cells after 72 hrs by MTT assay. The assay is classed as cell-based. As to conditions: A549, 72 h. In outline: as §1
(Tetrazolium dyes change colour on reduction, which living cells bring about.)

For the next assay, the system named is HT-29. Briefly: Cytotoxicity against human HT29 cells after 72 hrs by MTT assay. The assay is classed as cell-based. Particulars: HT-29, 72 h. In outline: as §1
The next assay deals with K562. Briefly: Cytotoxicity against human K562 cells after 72 hrs by MTT assay. The assay is classed as cell-based. As to conditions: K562, 72 h. In outline: as §1
A short description of assay [2]: Cytotoxicity against human Pgp-positive multidrug-resistant K562-tax cells after 72 hrs by MTT assay. In kind it is ADME, cell-based. In a few lines:
as §1

In another assay the test system is PC-3. Briefly: Cytotoxicity against human PC3 cells after 72 hrs by MTT assay. In kind it is cell-based. As to conditions: PC-3, 72 h. In a few lines: as §1
The nature of assay [3]: Cytotoxicity against human U87-Mg cells after 72 hrs by MTT assay. The assay is classed as cell-based, U-87MG ATCC. As to conditions: U-87 MG. In a few lines:
as §1

Assay [4] in a line: Cytotoxicity against B2-4 cells after 72 hrs by MTT assay. In kind it is cell-based. As to conditions: Homo sapiens, B2-4, 72 h. In a few lines:
as §1

Assay [5] has as its system CCRF-CEM. The assay can be described thus: Cytotoxicity against daunorubicin-resistant CEM-DNR-bulk cells after 72 hrs by MTT assay. In kind it is cell-based. As to conditions: Homo sapiens. In outline: as §1
The subject of another assay is SK-MEL-2. The assay can be described thus: Cytotoxicity against human SK-MEL-2 cells after 72 hrs by MTT assay. The assay is classed as cell-based. As to conditions: SK-MEL-2, 72 h. In outline:
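Cells seeded at 2500–30 000/well by growth characteristics, preincubated 24 h at 37 °C, 5% CO2; four-fold dilutions of compound (dissolved in 10% DMSO) added, 72 h exposure at 37 °C, 5% CO2, 100% humidity; quadruplicate. MTT 1–4 h, formazan dissolved in 10% SDS (pH 5.5) overnight, OD 540 nm; survival vs control wells, TCS50 from dose–response curves.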

What is called IC50 is the concentration needed to halve the response being measured. Low readings indicate higher potency, high ones lower potency. Regarding `CC(C)[C@@H]1CC[C@]2(C(=O)O)CC[C@]3(C)[C@H](CC[C@@H]4[C@@]5(C)Cc6nc7ccccc7nc6C(C)(C)[C@@H]5CC[C@]43C)[C@@H]12`, the IC50 in the assay on CCRF-CEM [1] came to 124 µM; with A549, 122 µM; in the assay on HT-29 it was 123 µM; in the assay on K562, 113 µM; in assay [2], 117 µM; with PC-3, 103 µM. Further, the IC50 came out at 148 µM in assay [3], 99 µM in [4] and 198 µM in the assay with CCRF-CEM [5].
As to `CC(=O)OC[C@@]12CC[C@]3(C)[C@@H](CC[C@@H]4[C@@]5(C)CCC(OC(C)=O)C(C)(C)[C@@H]5CC[C@]43C)C1=C(C(C)C)c1nc3ccccc3nc12` (stereo partly drawn), the half-inhibitory concentration (IC50) in the assay with CCRF-CEM [1] was found to be 106 µM; with A549, 101 µM; in the assay on HT-29, 229 µM; in the assay on K562, 70 µM; in assay [2], 234 µM; with PC-3, 233 µM. Besides, the half-maximal inhibitory concentration (IC50) in the assay on SK-MEL-2 worked out at 231 µM.
For the compound `C=C(C)[C@@H]1CC[C@]2(C(=O)OCOC(C)=O)CC[C@]3(C)[C@H](CC[C@@H]4[C@@]5(C)Cc6nccnc6C(C)(C)[C@@H]5CC[C@]43C)[C@@H]12`, the concentration for half-maximal inhibition (IC50) is 12 µM in the assay on CCRF-CEM [1]; 1 µM in the assay with A549; 77 µM in the assay on HT-29; 2 µM in the assay on K562; 35 µM in [2]; 35 µM with PC-3. This compound showed a concentration for half-maximal inhibition (IC50) with SK-MEL-2 of 69 µM.
Turning to `CC(=O)OC[C@@]12CC[C@]3(C)[C@H](CC[C@@H]4[C@@]5(C)CC[C@H](OC(C)=O)C(C)(C)[C@@H]5CC[C@]43C)C1=C(C(C)C)C(=O)C2=O`, the IC50 with CCRF-CEM [1] turned out to be 250 µM; in the assay with A549, 103 µM; in the assay on HT-29, 250 µM; in the assay on K562 it was 250 µM; in [2], 250 µM; in the assay with PC-3, 208 µM. The IC50 in the assay with SK-MEL-2 turned out to be 170 µM.
Take `C=C(C)[C@@H]1CC[C@]2(C(=O)O)CC[C@]3(C)[C@H](CC[C@@H]4[C@@]5(C)Cc6nc7ccccc7nc6C(C)(C)[C@@H]5CC[C@]43C)[C@@H]12`: the IC50 in the assay on CCRF-CEM [1] turned out to be 42 µM; in the assay on A549 it was 48 µM; with HT-29, 96 µM; in the assay with K562 it was 86 µM; in [2] it was 118 µM; in the assay on PC-3 it was 64 µM. The compound further returned an IC50 in the assay with SK-MEL-2 of 192 µM.
`COC(=O)[C@]12CC[C@@H](C(C)C)[C@@H]1[C@H]1CC[C@@H]3[C@@]4(C)Cc5nccnc5C(C)(C)[C@@H]4CC[C@@]3(C)[C@]1(C)CC2`: the IC50 in the assay with CCRF-CEM [1] was 151 µM; in the assay with A549 it was 220 µM; in the assay with HT-29 it was 164 µM; with K562, 201 µM; in assay [2] it was 91 µM; with PC-3 it was 227 µM. The IC50 is 231 µM in [3], 94 µM in assay [4] and 235 µM in the assay with CCRF-CEM [5].
As for `COC(=O)[C@@]12CC[C@]3(C)[C@H](CC[C@@H]4[C@@]5(C)CC[C@H](OC(C)=O)C(C)(C)[C@@H]5CC[C@]43C)C1=C(C(C)C)C(=O)C2=O`, the IC50 in the assay on CCRF-CEM [1] is 16 µM; in the assay with A549, 13 µM; in the assay on HT-29, 7 µM; in the assay with K562 it was 6 µM; in assay [2] it was 9 µM; in the assay on PC-3 it was 14 µM. For the same compound, the IC50 in the assay with SK-MEL-2 was 14 µM; in assay [3], 74 µM; in the assay with CCRF-CEM [5] it was 5 µM.
For the compound `C=C(C)[C@@H]1CC[C@]2(C(=O)O)CC[C@]3(C)[C@H](CC[C@@H]4[C@@]5(C)CCC(=O)C(C)(C)[C@@H]5CC[C@]43C)[C@@H]12` [BETUNOLIC ACID], the half-maximal inhibitory concentration (IC50) was found to be 20 µM in the assay on CCRF-CEM [1]; 15 µM in the assay on A549; 17 µM in the assay with HT-29; 6 µM in the assay with K562; 17 µM in [2]; 15 µM in the assay on PC-3. Also, the half-inhibitory concentration (IC50) in the assay with SK-MEL-2 came to 26 µM; in [3], 159 µM.
For the compound `C=C(C)[C@@H]1CC[C@]2(C(=O)OC)CC[C@]3(C)[C@H](CC[C@@H]4[C@@]5(C)Cc6nc7ccccc7nc6C(C)(C)[C@@H]5CC[C@]43C)[C@@H]12`, the 50% inhibitory concentration (IC50) worked out at 250 µM with CCRF-CEM [1]; 250 µM in the assay on A549; 250 µM in the assay on HT-29; 245 µM in the assay with K562; 250 µM in assay [2]; 250 µM in the assay on PC-3. Further, the figures for the IC50 (in assay [3]; in [4]; in the assay on CCRF-CEM [5]) were 250 µM, 47 µM and 250 µM, respectively.
Take `CC1(C)CC[C@]23CC[C@]4(C)[C@H](CC[C@@H]5[C@@]6(C)CC[C@H](O)C(C)(C)[C@@H]6CC[C@]54C)[C@H]2[C@H]1OC3` [ALLOBETULIN]: half-maximal inhibition in the assay on CCRF-CEM [1] (IC50) was put at 250 µM.
Take `COC(=O)[C@@]12CC[C@]3(C)[C@H](CC[C@@H]4[C@@]5(C)CCC(OC(C)=O)C(C)(C)[C@@H]5CC[C@]43C)C1=C(C(C)C)c1nc3ccccc3nc12` (stereo partly drawn): the IC50 in the assay on CCRF-CEM [1] came to 192 µM. This IC50 and that of the compound before are within 1.5-fold of each other.
Turning to `C=C(C)[C@@H]1CC[C@]2(C(=O)OCOC(=O)C(C)(C)C)CC[C@]3(C)[C@H](CC[C@@H]4[C@@]5(C)Cc6nccnc6C(C)(C)[C@@H]5CC[C@]43C)[C@@H]12`, the half-inhibitory concentration (IC50) with CCRF-CEM [1] worked out at 232 µM; in the assay on A549 it was 51 µM; in the assay on HT-29, 250 µM; in the assay on K562 it was 100 µM; in assay [2] it was 149 µM; with PC-3 it was 250 µM. In the assay on SK-MEL-2, half-maximal inhibition (IC50) was put at 250 µM.
As for `CC(C)[C@@H]1CC[C@]2(C(=O)O)CC[C@]3(C)C(CCC4[C@@]5(C)CC[C@H](O)C(C)(C)C5CC[C@]43C)C12` (stereo partly drawn) [DIHYDROBETULINIC ACID], inhibition in the assay with CCRF-CEM [1] was half-maximal at 7 µM (IC50).
Same read-out and setting: the same measure for `CC(=O)OC[C@@]12CC[C@]3(C)[C@H](CC[C@@H]4[C@@]5(C)CCC(OC(C)=O)C(C)(C)[C@@H]5CC[C@]43C)C1=C(C(C)C)c1nccnc12` (stereo partly drawn): 215 µM.
